Among the data in ChEMBL document CHEMBL5712903, “Limitations of current in vitro models for testing the clinical potential of epigenetic inhibitors for treatment of pediatric ependymoma” (Oncotarget, 2018) are inhibition, IC50 and Activity values, retold here.

For data set [1], the target named is Histone-lysine N-methyltransferase EZH2 (Homo sapiens) (UniProt Q15910). The data set is described as follows: Inhibition of EZH2 in human EPN9 cells assessed as increase in cell death incubated for 120 hrs by LDH release assay. The class given is cell-based. In outline:
(§1)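 GSK343 or vehicle was added to cells plated in 96 wells the previous day. Drug was replenished after 72 hrs, and cell death was measured by LDH release kit at 120 hrs. Each condition in triplicate, three independent repeats.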

Data set [2] shares this target. The data set is described as follows: Inhibition of EZH2 in human EPN1 cells assessed as increase in cell death incubated for 120 hrs by LDH release assay. The class given is cell-based. The gist of the method: as §1
In general terms: LDH leaks from cells whose membrane has failed.

The target is the same in data set [3]. The data set is described as follows: Inhibition of EZH2 in human BXD-1425EPN cells assessed as increase in cell death incubated for 120 hrs by LDH release assay. The data set is classed as cell-based. The gist of the method: as §1
Data set [4] shares this target. The data set is described as follows: Inhibition of EZH2 in human DKFZ-EP1 cells assessed as increase in cell death incubated for 120 hrs by LDH release assay. The class given is cell-based. In outline:
as §1

Data set [5] has the same target. The data set is described as follows: Inhibition of EZH2 in human DKFZ-EP1 cells assessed as increase in decitabine induced cytotoxicity at 2.5 to 40 uM measured after 96 hrs in presence of decitabine by MTT assay. The class given is cell-based. The conditions noted are these: dose 2.5-40 µM. The gist of the method:
(§2)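 Cells were pretreated 48 hrs with decitabine, then GSK343 was added and incubation continued for a further 96 hrs before MTT viability was read. Drugs were at a fixed ratio from single-agent IC50s (0.125–4 times IC50). Triplicates, three independent repeats, % versus vehicle.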

The target is the same in data set [6]. The data set is described as follows: Inhibition of EZH2 in human BXD-1425EPN cells assessed as increase in decitabine induced cytotoxicity at 2.5 to 80 uM measured after 96 hrs in presence of decitabine by MTT assay. The class given is cell-based. The conditions noted are these: dose 2.5-80 µM. The gist of the method: as §2
For orientation: Tetrazolium dyes change colour on reduction, which living cells bring about.

Data set [7] has the same target. The data set is described as follows: Inhibition of EZH2 in human EPN1 cells assessed as increase in decitabine induced cytotoxicity at 2.5 to 80 uM measured after 96 hrs in presence of decitabine by MTT assay. To be noted: dose 2.5-80 µM. The class given is cell-based. The gist of the method: as §2
Data set [8] has the same target. The data set is described as follows: Inhibition of EZH2 in human EPN9 cells assessed as increase in decitabine induced cytotoxicity at 2.5 to 80 uM measured after 96 hrs in presence of decitabine by MTT assay. The data set is classed as cell-based. To be noted: dose 2.5-80 µM. In outline: as §2
Data set [9] in a line: Cytotoxicity against human fetal NSC assessed as reduction in cell vaibility incubated for 48 hrs by alamar blue assay. To be noted: human fetal neural stem cells (NSC).
Data set [10] addresses Histone-lysine N-methyltransferase EZH2 (Homo sapiens) (UniProt Q15910). The data set is described as follows: Inhibition of EZH2 in human EPN1 cells assessed as decrease in cell viability at 2.5 to 80 uM incubated for 72 hrs in presence of vorinostat by MTT assay. The conditions noted are these: dose 2.5-80 µM.
Data set [11] shares this target. The data set is described as follows: Inhibition of EZH2 in human BXD-1425EPN cells assessed as decrease in cell viability at 2.5 to 80 uM incubated for 72 hrs in presence of vorinostat by MTT assay. The conditions noted are these: dose 2.5-80 µM.
Data set [12] is described as follows: Antiproliferative activity against human BXD-1425EPN cells assessed as reduction in cell viability incubated for 144 hrs by MTT assay. The data set is classed as functional, cell-based. The gist of the method: (§3)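 Ependymoma cells were seeded in 96-well plates and left overnight, then given decitabine or DMSO vehicle. Decitabine was replenished at 24 and 48 hrs, and MTT viability was read 144 hrs after the start. BXD-1425EPN and DKFZ-EP1 were grown in DMEM with 10% FBS; EPN1, EPN8, EPN9 and EPN10 in DMEM with 15% FBS. Triplicates, three independent repeats, % viable versus vehicle; IC50 estimated from dose-response curves.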

Data set [13] is described as follows: Antiproliferative activity against human DKFZ-EP1 cells assessed as reduction in cell viability incubated for 144 hrs by MTT assay. The data set is classed as functional, cell-based. The conditions noted are these: DKFZ-EP1, 144 h. In outline: as §3
The nature of data set [14]: Antiproliferative activity against human EPN1 cells assessed as reduction in cell viability incubated for 144 hrs by MTT assay. The data set is classed as functional, cell-based. The conditions noted are these: EPN1, 144 h. In outline: as §3
Data set [15] can be described thus: Antiproliferative activity against human EPN8 cells assessed as reduction in cell viability incubated for 144 hrs by MTT assay. The class given is functional, cell-based. To be noted: EPN8, 144 h. In outline:
as §3

The nature of data set [16]: Antiproliferative activity against human EPN9 cells assessed as reduction in cell viability incubated for 144 hrs by MTT assay. To be noted: EPN9, 144 h. The class given is functional, cell-based. The gist of the method: as §3
Data set [17] in a line: Antiproliferative activity against human EPN10 cells assessed as reduction in cell viability incubated for 144 hrs by MTT assay. The class given is functional, cell-based. To be noted: EPN10, 144 h. The gist of the method: as §3
The test system of data set [18] is BXD-1425EPN. The data set is described as follows: Induction of cell death in human BXD-1425EPN cells incubated for 144 hrs by LDH release assay. The class given is functional, cell-based. In outline: (§4)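 LDH cytotoxicity kit read-out of cell death after 144 hrs of decitabine or vehicle exposure. Cells were plated in 96 wells and left overnight before dosing, with decitabine replenished at 24 and 48 hrs. Triplicates in three independent repeats. All drugs were dissolved in DMSO.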

The subject of data set [19] is DKFZ-EP1. The data set is described as follows: Induction of cell death in human DKFZ-EP1 cells incubated for 144 hrs by LDH release assay. The data set is classed as functional, cell-based. The gist of the method: as §4
Data set [20] concerns EPN1. The data set is described as follows: Induction of cell death in human EPN1 cells incubated for 144 hrs by LDH release assay. The class given is functional, cell-based. In outline:
as §4

For data set [21], the system named is EPN9. The data set is described as follows: Induction of cell death in human EPN9 cells incubated for 144 hrs by LDH release assay. The data set is classed as functional, cell-based. In outline: as §4

Active and inactive are the calls of the source. The rule behind the calls is not given here. A value given as a limit tells only on which side of the number the result lay.

Sequence of Histone-lysine N-methyltransferase EZH2 (Homo sapiens) (Q15910 whole entry, looked up): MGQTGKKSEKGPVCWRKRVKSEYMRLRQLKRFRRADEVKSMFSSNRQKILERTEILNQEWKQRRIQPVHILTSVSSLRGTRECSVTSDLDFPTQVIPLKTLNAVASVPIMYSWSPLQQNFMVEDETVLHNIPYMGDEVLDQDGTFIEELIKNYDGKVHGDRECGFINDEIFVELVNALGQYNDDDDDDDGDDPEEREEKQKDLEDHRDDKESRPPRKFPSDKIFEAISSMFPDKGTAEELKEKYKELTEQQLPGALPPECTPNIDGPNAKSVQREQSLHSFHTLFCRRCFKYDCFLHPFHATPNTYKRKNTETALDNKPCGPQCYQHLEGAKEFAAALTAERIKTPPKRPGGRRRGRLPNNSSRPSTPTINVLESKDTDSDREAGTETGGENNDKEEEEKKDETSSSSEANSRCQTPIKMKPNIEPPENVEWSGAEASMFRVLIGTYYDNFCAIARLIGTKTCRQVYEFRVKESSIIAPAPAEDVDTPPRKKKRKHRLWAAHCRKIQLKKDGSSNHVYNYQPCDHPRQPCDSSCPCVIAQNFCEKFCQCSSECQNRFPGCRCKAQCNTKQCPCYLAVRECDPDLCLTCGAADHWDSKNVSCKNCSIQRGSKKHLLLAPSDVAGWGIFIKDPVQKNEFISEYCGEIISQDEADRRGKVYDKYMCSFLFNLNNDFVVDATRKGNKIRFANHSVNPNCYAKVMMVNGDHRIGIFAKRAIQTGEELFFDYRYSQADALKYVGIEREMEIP

On to `CCCc1cc(C)[nH]c(=O)c1CNC(=O)c1cc(-c2ccnc(N3CCN(C)CC3)c2)cc2c1cnn2C(C)C`, for which the inhibition entry in data set [1], in [2], in data set [3], in data set [4], in data set [10] and in data set [11] was “Active” in each case. The inhibition result in data set [5], in [6], in data set [7] and in data set [8] was “inactive” throughout. For the same compound, in data set [9], the IC50 at 48 h is 9000 nM.
For `Nc1ncn([C@H]2C[C@H](O)[C@@H](CO)O2)c(=O)n1` [DECITABINE], the 50% inhibitory concentration (IC50) in [12] was 400 nM; in data set [13] it was no less than 50 nM; in data set [14] it was no less than 50 nM; in [15], 50 nM; in [16] it was no less than 50 nM; in data set [17], no less than 50 nM. For the same compound, the result in [18], in data set [19], in data set [20] and in data set [21] was inactive.
With `Cc1[nH]c2ccccc2c1CCNCc1ccc(/C=C/C(=O)NO)cc1` [PANOBINOSTAT], in data set [9], the IC50 at 48 h turned out to be 80 nM.

The term IC50 denotes the concentration needed to halve the response being measured.
